Results taken from ChEMBL document CHEMBL4513216, “Probing the Open Global Health Chemical Diversity Library for Multistage-Active Starting Points for Next-Generation Antimalarials” (ACS Infect Dis, 2020).

Assay: Toxicity liver stage against HepG2, at 10uM
Format: cell-based
Set-up: test concentration 10 uM, cell line HepG2-A16-CD81EGFP
Settings: human, HepG2-A16-CD81EGFP cells; read-out: INHIBITION
Summary of the method: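 Uninfected HepG2-A16-CD81EGFP cells, 3 × 10^3 per well, 1536-well, plated on prespotted compound at 10 μM final, parasite-free screening media added to match infected plates; puromycin 10 μM positive, DMSO 0.5% negative; run in parallel with 48 h PbLuc assay at 37 °C, 5% CO2; viability by CellTiter-Glo luminescence, normalized to controls.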

SMILES | cytotoxicity at 10 µM
COc1cccc2c1OCCCN(c1nc3c(c(=O)[nH]1)CCNCC3)C2 | -5.24%
O=C(NCCc1ccccc1)N1C[C@@H]2C[C@H](C(=O)N3CCCC3)[C@H](C1)O2 | 6.95%
COc1cc(CNC(C)c2cccc(Cl)c2)cc(OC)c1OC (stereo not drawn) | 5.02%
Cc1cc(C(=O)N2CCCCC2C)ccc1NC(=O)N1CCOCC1 (stereo not drawn) | 7.02%
COc1ccc2c(c1)CCCN2Cc1nc(C)c(C)o1 | 4.74%
CC(=O)NCC(=O)N1CCc2nc(C)nc(C)c2CC1 | -12%
CCN1C(=O)CCC12CCCN(Cc1ccc(F)cc1)CC2 (stereo not drawn) | -0.861%
Cc1c(CNC(=O)C2CCCCCN2C)oc2ccccc12 (stereo not drawn) | 11.4%
CC(C)Cc1cc(CNc2nc(-c3cccnc3)nc3c2CNC3)no1 | 1.95%
Cn1ccc(CN2CCN(CC3CC3)CC2)cc1=O | -16.6%
CC(C)(C)NC(=O)c1ccn(COc2c(Cl)cccc2Cl)n1 | 3.02%
O=C(O)c1cc(-n2cc3c(n2)CCC3)cc(S(=O)(=O)NC2CCCC2)c1 | -2.05%
CCCc1c(C2CCOC(C)(C)C2)nc(N)c(C#N)c1-c1cnn(C)c1 (stereo not drawn) | -3.22%
CCc1ccc(C(=O)N2CCC(N(C)C(=O)OC(C)(C)C)C2)o1 (stereo not drawn) | -48%
Cc1ccnc(C2CCCN2C(=O)CN(C)C)n1 (stereo not drawn) | -19.1%
N#Cc1ccc(C(=O)O)nc1C=Cc1cccc(Cl)c1 | 13%
COc1no[n+]([O-])c1-c1ccccc1 | 8.2%
OCCN1CCN(Cc2coc(-c3ccc(Cl)cc3)n2)CC1 | -13.6%
Cc1cc(NCCNS(=O)(=O)c2cccc(Cl)c2)nc(C)n1 | 2.9%
CCS(=O)(=O)N1C[C@H]2CN(Cc3cccnc3)C(=O)[C@H]2C1 | -17.8%
Cc1noc(C)c1CN(C)CC(c1cccs1)N1CCOCC1 (stereo not drawn) | -4.98%
CN(C)CCO[C@H]1CN(CC2CC2)[C@@H]2CCCO[C@H]12 | -96.3%
O=c1[nH]c2ccccc2c(=O)n1Cc1nnnn1C1CC1 | -16.1%

SMILES | cytotoxicity at 10 µM
Cc1ccc(OCCN2CCN(Cc3cnn(CCO)c3)CC2)cc1 | -2.4%
CN(C)c1ccccc1CN1CCC(N2CCCC2=O)CC1 | 5.02%
CCn1c(SCC(N)=O)nnc1-c1csc2c1CCCC2 | 16%
Cn1cc(NC(=O)c2cccc(-n3cnnn3)c2)cn1 | 5.39%
Cc1cnc(C(=O)N2CCCC(n3cccn3)C2)cn1 (stereo not drawn) | -0.29%
Cc1noc(-c2ccnc(N3CCC(CN4CCOCC4)CC3)c2)n1 | -2.11%
Cc1cccc(CN(Cc2ccc(C)o2)C2CC(C)(C)NC(C)(C)C2)n1 | -2.42%
CCCNC(=O)c1cnc2n1CCCC2 | -3.19%
CCc1[nH]c2c(CNC(=O)C3CNC(=O)C3)cc(C)cc2c1C (stereo not drawn) | 2.75%
CCOC1CC2(CCN(Cc3nccn3C)CC2)C1 | -144%
Cc1ccc(NC(=O)N2CC[C@@H](O)C2)c(-c2nc(C3CC3)no2)c1 | -4.16%
COc1ccc2c(c1)nc1n2[C@@H](CNC(=O)c2cccnc2)COC1 | -3.74%
Cc1ccc(CN2CCNC(=O)C2CC(=O)N2CCSCC2)o1 (stereo not drawn) | 4.48%
COCC(c1cccc(C(F)(F)F)c1)N(C)C(=O)c1ccncc1 (stereo not drawn) | -14.6%
CN(C)C(CNC(=O)c1ccc(-n2cnnn2)cc1)c1ccccc1Cl (stereo not drawn) | -8.16%
CN1Cc2c(C(=O)NCC3CCCO3)ncn2-c2ccccc2S1(=O)=O (stereo not drawn) | -141%
N#Cc1cn(C2CC2)c(=O)n(CC(O)c2ccccc2F)c1=O (stereo not drawn) | 3.97%
Fc1ccc(Cn2ncc3c2CN(c2noc(C4CC4)n2)C3)cc1 | -2.76%
COc1ccc(C(O)CNC(=O)Nc2cc(C)nn2C)cc1 (stereo not drawn) | 2.33%
CN(C)CC1CN(CCOc2cccc(C#N)c2)CCO1 (stereo not drawn) | -9.63%
O=C(c1cn(-c2ccccc2Cl)nn1)N1CCCSCC1 | -4.26%
CC(C)CN(C)c1ccc(C(=O)N2CCCC2c2cnn(C)c2)cn1 (stereo not drawn) | -6.95%
Cc1nc2ccccc2nc1CN1CCCC1c1c(C)nn(C)c1C (stereo not drawn) | -1.78%

SMILES | cytotoxicity at 10 µM
CCN(CC)Cc1ccc(C(=O)NC2CCc3ccccc32)o1 (stereo not drawn) | -3.97%
CC(=O)N(Cc1noc(C2CC2)n1)C1CCN(Cc2cccnc2)C1 (stereo not drawn) | -3.36%
CC(C)CN(c1cn[nH]c1)S(=O)(=O)c1cccc(C#N)c1 | 8.75%
Cc1ccc(NC(=O)CNC(C)Cc2ccsc2)cc1F (stereo not drawn) | 9.17%
c1ccc(CCN2CCC(OCC3CCCCO3)CC2)nc1 (stereo not drawn) | -4.9%
Cc1ncc(COc2cccc3c2NC(=O)CO3)s1 | -3.13%
Cc1ccc(CN2CCCn3c(nc(CN4CCCC4)cc3=O)C2)s1 | -0.207%
COCCNS(=O)(=O)c1ccc2c(c1)CCN(C(=O)c1cncn1C)C2 | 9.65%
CCC(C)N(Cc1cccnc1)C(=O)c1ccc(F)c(O)c1 (stereo not drawn) | 1.87%
CC(=O)NCC(=O)N1CCC2(COCc3c(C)nc(N(C)C)nc32)C1 (stereo not drawn) | 1.41%
CCOC(CC)C(=O)NCCC(=O)N1CCN(c2ccccn2)CC1 (stereo not drawn) | -7.4%
Nc1nccnc1C(=O)N1CCN(Cc2cccc3ccccc23)CC1 | -108%
Cc1cc(C)n(CC(C)NC2CCN(Cc3cccnc3)CC2)n1 (stereo not drawn) | 2.45%
N#Cc1ccccc1Cn1cncn1 | 13.1%
CN(C)CCN(C)C(=O)Nc1cc(F)cc(N2CCCC2)c1 | -2.22%
CN(C)CCN1CCCC12CCCN(C(=O)c1cccnc1)C2 (stereo not drawn) | -0.95%
CCOC(=O)N1CCN(C(=O)c2sc(-c3ccccc3)nc2C)CC1 | -3.08%
Cc1nn(C)c(Cl)c1C1CCCN1C(=O)c1ccc(C(N)=O)cn1 (stereo not drawn) | -32%
Cn1ccnc1SCCNC(=O)Cn1cnc2ccccc2c1=O | -20.7%
Cc1nn(C)c(N(C)C)c1CNC1CCc2c(Cl)cccc21 (stereo not drawn) | -7.07%
CN1CCN(CCO)C(=O)C12CCN(Cc1ccsc1)CC2 | 3.66%
CCCn1nc2c(cc1=O)CN(c1ncnc3ccsc13)CC2 | 49.5%
CC(=O)c1cc(C(=O)NC2(c3ccccc3)CCC2)n(C)c1 | -11.7%

SMILES | cytotoxicity at 10 µM
CCOc1ccc(NC(=O)N(C)Cc2cnn(C)c2)c(C)c1 | -9.63%
CN1CCOC(CNC(=O)CCCOc2ccccc2F)C1 (stereo not drawn) | -3.15%
O=C(O)c1cc(C=Cc2ccc3ccccc3c2)ncn1 | -13.6%
Cc1nccn1CCCn1cncc1-c1ccc2c(c1)CC(C)N2C (stereo not drawn) | 0.94%
Cc1ncsc1-c1nnc(C2CCN(Cc3ccccc3F)CC2)o1 | -10.2%
CCN1CCN(C(=O)C(C)N2CCc3cncnc3C2)CC1 (stereo not drawn) | -10.9%
CN1CCN(c2cnn(CCn3cccn3)c(=O)c2)CC1 | -47.4%
COc1ccccc1/C=C/CNCC1CCc2nncn2C1 (stereo not drawn) | 3.91%
CN(C)C1CC2(CCN(C(=O)c3csnn3)CC2)c2ccccc21 (stereo not drawn) | -138%
O=C(C1CCCO1)N1CCCC2(CCN(c3cccnc3)CC2)C1 (stereo not drawn) | 2.68%
CCCc1cc(C(=O)N(C)Cc2cccc3ncccc23)n(C)n1 | -0.758%
CCn1ncnc1CN1CCC(CNC(=O)c2cccnc2O)C1 (stereo not drawn) | 7.06%
CCc1ccc(CN2CCc3ncnc(N4CCOCC4)c3CC2)o1 | -2.05%
CN(C)C1(CNC(=O)c2c(O)cc(Cl)cc2Cl)CCOCC1 | -9.46%
Cc1cnn(C2CN(CC(O)COCc3ccc4c(c3)OCO4)C2)c1 (stereo not drawn) | -5.41%
N#Cc1cc(Cl)ccc1N1CCN(C(=O)C2CCC2)CC1 | 10.1%
Cc1nn(C)c(C)c1CNC(=O)c1cc(NC(=O)C2CC2)n(C)n1 | 5.31%
COCCN(C)CCN1CC2(CCN(C3CCCOC3)CC2)OC1=O (stereo not drawn) | -11%
CNC(=O)c1n[nH]c2c1C(c1cccc3[nH]ccc13)CC(=O)N2 (stereo not drawn) | 4.06%
CCOC(=O)N1CC(C)=C(C)CN1C(=O)Nc1ccc(Cl)c(Cl)c1 | -0.113%
Cn1nc(C2CCCN(Cc3ccc(F)cc3)C2)c2nccnc21 (stereo not drawn) | -24.8%
Cc1cccc(CNC(=O)c2cccnc2N)c1 | 11%
Cc1cccc(-c2noc(CN3CCC(c4ccn[nH]4)CC3)n2)c1 | 4.13%

SMILES | cytotoxicity at 10 µM
Cc1ncc(CN2CCN(c3ccc4nncn4n3)C(C)C2)s1 (stereo not drawn) | -9.04%
CNC(=O)[C@@H](C1CCCCC1)N1CCC[C@H]1C(=O)NC1CC1 | 5.56%
Cc1cc2ccccc2n1CC(=O)N[C@@H](C)C(=O)O | 0.77%
COCc1nc2cc(NCc3scnc3C)ccc2o1 | 18.6%
CC(CCc1ccccc1F)C(=O)NS(=O)(=O)N(C)C(C)C (stereo not drawn) | 10.6%
Cc1cc(N2CCOC(c3ccccn3)C2)nc(N)n1 (stereo not drawn) | 4.4%
CCN1CCN(C2CCN(Cc3c(C)noc3C)CC2)C1=O | -7.85%
Cc1cc(NC2CCc3ncnn3C2)n2nc(C(F)(F)F)nc2n1 (stereo not drawn) | 2.93%
Cc1ccc(C(=O)N2Cc3c(CN4CCCCC4)nn(C)c3C2)cc1C | -2.81%
CCOCCN1CCCC(c2cc(C(N)=O)[nH]n2)C1 (stereo not drawn) | 3.78%
O=C(NCc1cccnc1)N1CCc2ncnc(C3CC3)c2CC1 | -144%
CCNC(=O)Nc1cccc(F)c1C(=O)NC1CCCC1 | 5.69%
CC[C@H](C)[C@@H](CO)NC(C)Cc1ccccc1F (stereo partly drawn) | -7.36%
O=C1COc2cc(C(=O)NS(=O)(=O)c3ccccc3F)ccc2N1 | -4.79%
O=C(c1ccno1)N1CCOC[C@H](Oc2ccc(C(F)(F)F)cc2)C1 | 1.48%
O=C(N1CCCC1)N1CCc2c(CNc3ncccn3)cncc2C1 | 3.97%
CCCSCC(=O)N1C[C@H]2CC[C@@H](C1)N(Cc1ccccn1)C2=O | 3.32%
CC(=O)N1N=C(c2ccccc2)OC1C(=O)NCCOc1ccccc1 (stereo not drawn) | -2.86%
O=C(NCCc1csc(-c2cnccn2)n1)c1cnn[nH]1 | 6.46%
COCC(=O)N1CCCC(c2nc(N)ncc2-c2cccc(F)c2)C1 (stereo not drawn) | -0.6%
CN(CC1(CO)CCC1)C(=O)c1cc(COc2ccccc2F)[nH]n1 | 12.1%
